Measured values as given in paper PMC7193547 (Environmental Science & Technology, 2018).
Where two headings read alike, the source gives them in different places.

Columns and labels:
[1] = system: active glyphosate transporter; details: cited from earlier work
Ochrobactrum sp. FrEM = test: Biodegradation of glyphosate by Ochrobactrum sp. FrEM; assay type: cell-based; details: after 4.5 days, OD600 ≈ 0.8, 30 °C, pH 7
single bacterial cell = system: single bacterial cell
Outline: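 Calculated rather than measured: the liposome-derived Papp was scaled to a single cell using an estimated cell surface area of ≈3 μm² and membrane thickness δ (one 4 nm membrane for Gram-positive, two 4 nm membranes for Gram-negative), giving a concentration-gradient-dependent influx.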

[2] = assay type: physicochemical; details: not told

For `O=C(O)CNCP(=O)(O)O` [glyphosate, N-(phopshomethyl)glycine], the “uptake rate of active glyphosate transporter (dnout/dt)cell-transport” value [1] is listed as −1.8 × 10^–21 mol·s^–1·cell^–1, the Km ([1]; read-out: affinity constant KM for glyphosate uptake) is listed as 125 µM and the “maximum glyphosate degradation rate (dn/dt)deg-cell” value (Ochrobactrum sp. FrEM) is listed as −1.7 × 10^–21 mol·s^–1·cell^–1. For the same compound, the “calculated maximum membrane permeation rate (dnout/dt)cell-perm-max” value (single bacterial cell; glyphosate concentration of 1 μM) was −6.5 × 10^–22 mol·s^–1·cell^–1, the “calculated maximum membrane permeation rate (dnout/dt)cell-perm-max” value (single bacterial cell; pH 7, 0.12 mM glyphosate, compared with Ochrobactrum sp. FrEM) was −7.5 × 10^–20 mol·s^–1·cell^–1 and the “calculated maximum membrane permeation rate (dnout/dt)cell-perm-max” value (single bacterial cell; pH 7, 3 mM glyphosate, [Sin] = 0, compared with Achromobacter sp. MPS 12A) was −1.9 × 10^–18 mol·s^–1·cell^–1. The “maximum permeation rate higher than degradation rate” value (single bacterial cell; pH 7, 3 mM, versus degradation rate of Achromobacter sp. MPS 12A) was 2 orders of magnitude, the Papp at 20 mM ([2]; pH 4.1) was 420 ×10⁻⁶ cm/s and the Papp at 20 mM ([2]; pH 7) was 37 ×10⁻⁶ cm/s.
